Columns and labels:
[1] = molecular target: T1, Tyrosine-protein phosphatase non-receptor type 1 (Homo sapiens, UniProt P18031); experiment: Inhibition of PTP1B
T1 sequence (P18031 whole entry): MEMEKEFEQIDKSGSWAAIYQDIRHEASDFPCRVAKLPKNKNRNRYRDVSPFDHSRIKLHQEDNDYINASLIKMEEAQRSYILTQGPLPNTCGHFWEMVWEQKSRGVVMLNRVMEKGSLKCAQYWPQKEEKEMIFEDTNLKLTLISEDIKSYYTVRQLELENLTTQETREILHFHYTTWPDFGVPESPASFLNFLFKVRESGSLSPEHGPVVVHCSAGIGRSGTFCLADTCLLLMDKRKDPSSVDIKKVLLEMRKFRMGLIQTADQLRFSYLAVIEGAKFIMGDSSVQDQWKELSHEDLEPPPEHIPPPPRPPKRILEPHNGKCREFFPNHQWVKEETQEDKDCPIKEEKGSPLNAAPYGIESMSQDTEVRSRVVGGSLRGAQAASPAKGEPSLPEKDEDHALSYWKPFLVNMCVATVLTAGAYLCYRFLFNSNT
Method in brief: (§1)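 Fluorometric DiFMUP hydrolysis at 30 C in 50 mM Bis-Tris pH 6.0 (ionic strength 50 mM with NaCl), 1 mM DTT, 5% DMSO, 1% PEG8000. DiFMUP fixed at each PTP's Km. Initial rates read at ex 360/em 460 nm across several compound concentrations. No-enzyme control used to correct for nonenzymatic hydrolysis. HePTP was recombinant in-house; PTP1B, Shp1, CD45 and LAR were commercial recombinant enzymes.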

[2] = molecular target: Receptor-type tyrosine-protein phosphatase F (Homo sapiens, UniProt P10586); experiment: Inhibition of LAR; method in brief: as §1
[3] = molecular target: T2, Tyrosine-protein phosphatase non-receptor type 7 (Homo sapiens, UniProt P35236); experiment: Inhibition of HePTP; method in brief: as §1
T2 sequence (P35236 whole entry): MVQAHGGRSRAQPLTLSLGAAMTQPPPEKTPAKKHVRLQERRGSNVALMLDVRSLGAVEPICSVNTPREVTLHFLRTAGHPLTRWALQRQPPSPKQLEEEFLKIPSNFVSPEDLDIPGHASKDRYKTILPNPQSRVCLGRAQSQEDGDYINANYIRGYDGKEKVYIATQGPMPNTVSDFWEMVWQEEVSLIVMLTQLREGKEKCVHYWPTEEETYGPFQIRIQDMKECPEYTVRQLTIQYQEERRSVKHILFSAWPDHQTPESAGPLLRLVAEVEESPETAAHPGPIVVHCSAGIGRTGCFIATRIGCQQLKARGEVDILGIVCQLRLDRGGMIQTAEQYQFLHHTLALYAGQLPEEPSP

[4] = molecular target: T3, Receptor-type tyrosine-protein phosphatase C (Homo sapiens, UniProt P08575); experiment: Inhibition of CD45; method in brief: as §1
T3 sequence (P08575 whole entry): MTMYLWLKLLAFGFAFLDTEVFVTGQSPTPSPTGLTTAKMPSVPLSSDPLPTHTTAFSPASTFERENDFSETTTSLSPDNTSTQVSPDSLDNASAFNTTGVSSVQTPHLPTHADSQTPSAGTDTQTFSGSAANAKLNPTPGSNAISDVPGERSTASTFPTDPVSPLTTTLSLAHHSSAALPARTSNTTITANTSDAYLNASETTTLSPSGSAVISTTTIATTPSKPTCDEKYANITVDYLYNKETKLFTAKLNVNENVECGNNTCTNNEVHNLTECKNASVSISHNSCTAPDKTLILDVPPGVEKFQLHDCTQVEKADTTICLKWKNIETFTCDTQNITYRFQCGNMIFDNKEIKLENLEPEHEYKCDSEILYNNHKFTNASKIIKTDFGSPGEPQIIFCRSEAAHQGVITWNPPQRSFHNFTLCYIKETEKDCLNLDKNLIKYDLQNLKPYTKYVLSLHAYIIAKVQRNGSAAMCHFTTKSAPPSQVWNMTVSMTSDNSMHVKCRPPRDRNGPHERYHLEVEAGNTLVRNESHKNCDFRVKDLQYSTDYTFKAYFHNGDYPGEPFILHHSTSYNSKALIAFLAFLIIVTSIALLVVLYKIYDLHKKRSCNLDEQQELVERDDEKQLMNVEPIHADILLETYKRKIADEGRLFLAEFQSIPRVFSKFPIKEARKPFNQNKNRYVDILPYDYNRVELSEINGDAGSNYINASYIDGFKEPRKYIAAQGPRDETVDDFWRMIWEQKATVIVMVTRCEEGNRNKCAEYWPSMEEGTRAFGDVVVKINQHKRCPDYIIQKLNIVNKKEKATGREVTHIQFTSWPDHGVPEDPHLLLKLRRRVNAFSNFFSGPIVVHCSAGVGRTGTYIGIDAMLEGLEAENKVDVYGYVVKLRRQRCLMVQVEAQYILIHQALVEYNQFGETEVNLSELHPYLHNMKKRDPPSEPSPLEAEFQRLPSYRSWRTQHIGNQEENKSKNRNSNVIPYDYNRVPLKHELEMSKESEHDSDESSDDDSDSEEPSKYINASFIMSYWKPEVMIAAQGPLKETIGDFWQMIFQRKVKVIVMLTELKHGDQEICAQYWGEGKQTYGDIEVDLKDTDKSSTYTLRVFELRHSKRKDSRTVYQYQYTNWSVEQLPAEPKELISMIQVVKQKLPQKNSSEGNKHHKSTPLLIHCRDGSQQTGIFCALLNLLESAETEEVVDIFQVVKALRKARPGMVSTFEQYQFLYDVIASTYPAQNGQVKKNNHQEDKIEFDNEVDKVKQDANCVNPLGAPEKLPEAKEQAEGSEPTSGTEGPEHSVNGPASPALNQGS

Receptor-type tyrosine-protein phosphatase F, sequence (P10586 whole entry): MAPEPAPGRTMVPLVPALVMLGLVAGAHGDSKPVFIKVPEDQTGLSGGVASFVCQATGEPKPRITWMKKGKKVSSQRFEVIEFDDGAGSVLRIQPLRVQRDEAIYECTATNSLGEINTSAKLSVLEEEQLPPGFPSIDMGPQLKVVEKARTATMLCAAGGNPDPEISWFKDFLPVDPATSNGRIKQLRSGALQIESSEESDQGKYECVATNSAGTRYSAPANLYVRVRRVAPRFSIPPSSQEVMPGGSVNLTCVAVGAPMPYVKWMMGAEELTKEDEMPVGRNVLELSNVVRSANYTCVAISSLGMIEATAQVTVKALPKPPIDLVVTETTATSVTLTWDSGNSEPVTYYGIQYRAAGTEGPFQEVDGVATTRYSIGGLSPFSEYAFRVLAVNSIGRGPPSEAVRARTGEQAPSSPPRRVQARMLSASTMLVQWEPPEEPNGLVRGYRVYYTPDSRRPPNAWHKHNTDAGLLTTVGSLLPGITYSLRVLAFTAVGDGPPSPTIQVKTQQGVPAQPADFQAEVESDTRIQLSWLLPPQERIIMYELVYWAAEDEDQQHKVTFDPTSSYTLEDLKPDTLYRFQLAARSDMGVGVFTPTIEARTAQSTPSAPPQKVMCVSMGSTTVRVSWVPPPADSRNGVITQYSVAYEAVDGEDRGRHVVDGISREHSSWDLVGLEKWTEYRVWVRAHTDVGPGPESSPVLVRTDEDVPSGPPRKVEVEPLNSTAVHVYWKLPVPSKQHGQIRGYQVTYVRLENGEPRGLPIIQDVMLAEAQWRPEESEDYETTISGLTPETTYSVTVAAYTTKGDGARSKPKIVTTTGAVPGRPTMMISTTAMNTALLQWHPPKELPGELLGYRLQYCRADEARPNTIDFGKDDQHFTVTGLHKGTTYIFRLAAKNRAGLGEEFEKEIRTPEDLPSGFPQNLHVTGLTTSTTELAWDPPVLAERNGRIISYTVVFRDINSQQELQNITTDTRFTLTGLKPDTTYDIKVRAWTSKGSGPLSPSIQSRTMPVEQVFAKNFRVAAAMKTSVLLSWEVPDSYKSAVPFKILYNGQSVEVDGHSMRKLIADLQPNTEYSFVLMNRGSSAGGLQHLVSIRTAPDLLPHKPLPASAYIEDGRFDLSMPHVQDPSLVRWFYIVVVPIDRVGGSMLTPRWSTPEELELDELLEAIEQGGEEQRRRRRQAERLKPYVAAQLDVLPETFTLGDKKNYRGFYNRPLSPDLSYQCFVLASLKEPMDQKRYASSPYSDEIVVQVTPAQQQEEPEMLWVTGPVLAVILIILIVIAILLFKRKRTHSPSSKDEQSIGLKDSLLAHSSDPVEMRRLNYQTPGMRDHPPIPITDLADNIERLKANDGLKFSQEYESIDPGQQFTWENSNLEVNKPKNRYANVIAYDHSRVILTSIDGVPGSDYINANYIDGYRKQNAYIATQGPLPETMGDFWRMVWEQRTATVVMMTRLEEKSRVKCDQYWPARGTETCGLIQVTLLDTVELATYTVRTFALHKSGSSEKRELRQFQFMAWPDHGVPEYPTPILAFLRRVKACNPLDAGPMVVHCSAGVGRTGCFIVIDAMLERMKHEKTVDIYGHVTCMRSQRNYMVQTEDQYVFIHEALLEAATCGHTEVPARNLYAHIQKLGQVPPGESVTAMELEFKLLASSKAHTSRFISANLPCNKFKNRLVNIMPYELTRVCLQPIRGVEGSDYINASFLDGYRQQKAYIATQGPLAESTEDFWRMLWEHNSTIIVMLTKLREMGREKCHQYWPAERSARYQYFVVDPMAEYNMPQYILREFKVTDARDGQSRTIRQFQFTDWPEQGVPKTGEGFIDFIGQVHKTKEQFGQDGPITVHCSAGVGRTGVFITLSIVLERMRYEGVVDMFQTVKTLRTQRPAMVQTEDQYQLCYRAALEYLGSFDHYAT

SMILES: COC(=O)c1cc2c(-c3cn(CCCC(=O)Nc4ccc(Cl)c5ccccc45)nn3)c(-c3ccccc3)oc2cc1O
- IC50 [1]: 11.5 µM
- IC50 [2]: 44.4 µM
- IC50 [3]: 32 µM
- IC50 [4]: 16.2 µM

SMILES: Cc1ccc(-c2oc3cc(O)c(C(=O)O)cc3c2-c2cn(CCCC(=O)Nc3ccc(Cl)c4ccccc34)nn2)cc1
- IC50 [1]: 0.205 µM
- IC50 [2]: 23.7 µM
- IC50 [3]: 3.69 µM
- IC50 [4]: 1.05 µM

SMILES: COc1ccc2nc(NC(=O)CCCn3cc(-c4c(-c5cccc(C)c5)oc5cc(O)c(C(=O)O)cc45)nn3)sc2c1
- IC50 [1]: 0.217 µM
- IC50 [2]: 39.9 µM
- IC50 [3]: 6.36 µM
- IC50 [4]: 0.877 µM

SMILES: COc1ccc(-c2oc3cc(O)c(C(=O)O)cc3c2-c2cn(CCCC(=O)Nc3cccc4ccccc34)nn2)cc1
- IC50 [1]: 0.19 µM
- IC50 [2]: 25.5 µM
- IC50 [3]: 3.7 µM
- IC50 [4]: 0.41 µM

SMILES: Cc1ccc(-c2oc3cc(O)c(C(=O)O)cc3c2-c2cn(CCCC(=O)Nc3cccc4ccccc34)nn2)cc1
- IC50 [1]: 0.214 µM
- IC50 [2]: 36.1 µM
- IC50 [3]: 4.07 µM
- IC50 [4]: 0.681 µM
